One data set has as its target Ryanodine receptor 3 (Mus musculus, UniProt A2AGL3). The data set can be described thus: Binding affinity to ryanodine receptor in Mus musculus albino Swiss-Webster (mouse) brain.
Data set [1] can be described thus: Toxicity in ip dosed Mus musculus albino Swiss-Webster (mouse) […]. Type of data set: organism-based. As to conditions: in vivo. In outline: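 Male albino Swiss-Webster mice, 18–22 g; ryanoid given ip in methoxytriglycol (50 μL); mortality read at 24 h.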
The target of data set [2] is Ryanodine receptor 1 (Oryctolagus cuniculus) (UniProt P11716). Kind of data set: Displacement of [3H]ryanodine from Ca2+-ryanodine receptor in Oryctolagus cuniculus (rabbit) skeletal muscle sarcoplasmic reticulum after 1 hr by competitive inhibition assay in presence of ATP relative to ryanodine. In a few lines: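 Unlabeled ryanoid introduced in DMSO (1% final) before incubation. Filtration, washes in 150 mM KCl/10 mM Hepes pH 7.4. Nonspecific binding: 10 μM dehydroryanodine. IC50 from LIGAND; duplicate experiments.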
Chain of Ryanodine receptor 1 (Oryctolagus cuniculus) (P11716 whole entry): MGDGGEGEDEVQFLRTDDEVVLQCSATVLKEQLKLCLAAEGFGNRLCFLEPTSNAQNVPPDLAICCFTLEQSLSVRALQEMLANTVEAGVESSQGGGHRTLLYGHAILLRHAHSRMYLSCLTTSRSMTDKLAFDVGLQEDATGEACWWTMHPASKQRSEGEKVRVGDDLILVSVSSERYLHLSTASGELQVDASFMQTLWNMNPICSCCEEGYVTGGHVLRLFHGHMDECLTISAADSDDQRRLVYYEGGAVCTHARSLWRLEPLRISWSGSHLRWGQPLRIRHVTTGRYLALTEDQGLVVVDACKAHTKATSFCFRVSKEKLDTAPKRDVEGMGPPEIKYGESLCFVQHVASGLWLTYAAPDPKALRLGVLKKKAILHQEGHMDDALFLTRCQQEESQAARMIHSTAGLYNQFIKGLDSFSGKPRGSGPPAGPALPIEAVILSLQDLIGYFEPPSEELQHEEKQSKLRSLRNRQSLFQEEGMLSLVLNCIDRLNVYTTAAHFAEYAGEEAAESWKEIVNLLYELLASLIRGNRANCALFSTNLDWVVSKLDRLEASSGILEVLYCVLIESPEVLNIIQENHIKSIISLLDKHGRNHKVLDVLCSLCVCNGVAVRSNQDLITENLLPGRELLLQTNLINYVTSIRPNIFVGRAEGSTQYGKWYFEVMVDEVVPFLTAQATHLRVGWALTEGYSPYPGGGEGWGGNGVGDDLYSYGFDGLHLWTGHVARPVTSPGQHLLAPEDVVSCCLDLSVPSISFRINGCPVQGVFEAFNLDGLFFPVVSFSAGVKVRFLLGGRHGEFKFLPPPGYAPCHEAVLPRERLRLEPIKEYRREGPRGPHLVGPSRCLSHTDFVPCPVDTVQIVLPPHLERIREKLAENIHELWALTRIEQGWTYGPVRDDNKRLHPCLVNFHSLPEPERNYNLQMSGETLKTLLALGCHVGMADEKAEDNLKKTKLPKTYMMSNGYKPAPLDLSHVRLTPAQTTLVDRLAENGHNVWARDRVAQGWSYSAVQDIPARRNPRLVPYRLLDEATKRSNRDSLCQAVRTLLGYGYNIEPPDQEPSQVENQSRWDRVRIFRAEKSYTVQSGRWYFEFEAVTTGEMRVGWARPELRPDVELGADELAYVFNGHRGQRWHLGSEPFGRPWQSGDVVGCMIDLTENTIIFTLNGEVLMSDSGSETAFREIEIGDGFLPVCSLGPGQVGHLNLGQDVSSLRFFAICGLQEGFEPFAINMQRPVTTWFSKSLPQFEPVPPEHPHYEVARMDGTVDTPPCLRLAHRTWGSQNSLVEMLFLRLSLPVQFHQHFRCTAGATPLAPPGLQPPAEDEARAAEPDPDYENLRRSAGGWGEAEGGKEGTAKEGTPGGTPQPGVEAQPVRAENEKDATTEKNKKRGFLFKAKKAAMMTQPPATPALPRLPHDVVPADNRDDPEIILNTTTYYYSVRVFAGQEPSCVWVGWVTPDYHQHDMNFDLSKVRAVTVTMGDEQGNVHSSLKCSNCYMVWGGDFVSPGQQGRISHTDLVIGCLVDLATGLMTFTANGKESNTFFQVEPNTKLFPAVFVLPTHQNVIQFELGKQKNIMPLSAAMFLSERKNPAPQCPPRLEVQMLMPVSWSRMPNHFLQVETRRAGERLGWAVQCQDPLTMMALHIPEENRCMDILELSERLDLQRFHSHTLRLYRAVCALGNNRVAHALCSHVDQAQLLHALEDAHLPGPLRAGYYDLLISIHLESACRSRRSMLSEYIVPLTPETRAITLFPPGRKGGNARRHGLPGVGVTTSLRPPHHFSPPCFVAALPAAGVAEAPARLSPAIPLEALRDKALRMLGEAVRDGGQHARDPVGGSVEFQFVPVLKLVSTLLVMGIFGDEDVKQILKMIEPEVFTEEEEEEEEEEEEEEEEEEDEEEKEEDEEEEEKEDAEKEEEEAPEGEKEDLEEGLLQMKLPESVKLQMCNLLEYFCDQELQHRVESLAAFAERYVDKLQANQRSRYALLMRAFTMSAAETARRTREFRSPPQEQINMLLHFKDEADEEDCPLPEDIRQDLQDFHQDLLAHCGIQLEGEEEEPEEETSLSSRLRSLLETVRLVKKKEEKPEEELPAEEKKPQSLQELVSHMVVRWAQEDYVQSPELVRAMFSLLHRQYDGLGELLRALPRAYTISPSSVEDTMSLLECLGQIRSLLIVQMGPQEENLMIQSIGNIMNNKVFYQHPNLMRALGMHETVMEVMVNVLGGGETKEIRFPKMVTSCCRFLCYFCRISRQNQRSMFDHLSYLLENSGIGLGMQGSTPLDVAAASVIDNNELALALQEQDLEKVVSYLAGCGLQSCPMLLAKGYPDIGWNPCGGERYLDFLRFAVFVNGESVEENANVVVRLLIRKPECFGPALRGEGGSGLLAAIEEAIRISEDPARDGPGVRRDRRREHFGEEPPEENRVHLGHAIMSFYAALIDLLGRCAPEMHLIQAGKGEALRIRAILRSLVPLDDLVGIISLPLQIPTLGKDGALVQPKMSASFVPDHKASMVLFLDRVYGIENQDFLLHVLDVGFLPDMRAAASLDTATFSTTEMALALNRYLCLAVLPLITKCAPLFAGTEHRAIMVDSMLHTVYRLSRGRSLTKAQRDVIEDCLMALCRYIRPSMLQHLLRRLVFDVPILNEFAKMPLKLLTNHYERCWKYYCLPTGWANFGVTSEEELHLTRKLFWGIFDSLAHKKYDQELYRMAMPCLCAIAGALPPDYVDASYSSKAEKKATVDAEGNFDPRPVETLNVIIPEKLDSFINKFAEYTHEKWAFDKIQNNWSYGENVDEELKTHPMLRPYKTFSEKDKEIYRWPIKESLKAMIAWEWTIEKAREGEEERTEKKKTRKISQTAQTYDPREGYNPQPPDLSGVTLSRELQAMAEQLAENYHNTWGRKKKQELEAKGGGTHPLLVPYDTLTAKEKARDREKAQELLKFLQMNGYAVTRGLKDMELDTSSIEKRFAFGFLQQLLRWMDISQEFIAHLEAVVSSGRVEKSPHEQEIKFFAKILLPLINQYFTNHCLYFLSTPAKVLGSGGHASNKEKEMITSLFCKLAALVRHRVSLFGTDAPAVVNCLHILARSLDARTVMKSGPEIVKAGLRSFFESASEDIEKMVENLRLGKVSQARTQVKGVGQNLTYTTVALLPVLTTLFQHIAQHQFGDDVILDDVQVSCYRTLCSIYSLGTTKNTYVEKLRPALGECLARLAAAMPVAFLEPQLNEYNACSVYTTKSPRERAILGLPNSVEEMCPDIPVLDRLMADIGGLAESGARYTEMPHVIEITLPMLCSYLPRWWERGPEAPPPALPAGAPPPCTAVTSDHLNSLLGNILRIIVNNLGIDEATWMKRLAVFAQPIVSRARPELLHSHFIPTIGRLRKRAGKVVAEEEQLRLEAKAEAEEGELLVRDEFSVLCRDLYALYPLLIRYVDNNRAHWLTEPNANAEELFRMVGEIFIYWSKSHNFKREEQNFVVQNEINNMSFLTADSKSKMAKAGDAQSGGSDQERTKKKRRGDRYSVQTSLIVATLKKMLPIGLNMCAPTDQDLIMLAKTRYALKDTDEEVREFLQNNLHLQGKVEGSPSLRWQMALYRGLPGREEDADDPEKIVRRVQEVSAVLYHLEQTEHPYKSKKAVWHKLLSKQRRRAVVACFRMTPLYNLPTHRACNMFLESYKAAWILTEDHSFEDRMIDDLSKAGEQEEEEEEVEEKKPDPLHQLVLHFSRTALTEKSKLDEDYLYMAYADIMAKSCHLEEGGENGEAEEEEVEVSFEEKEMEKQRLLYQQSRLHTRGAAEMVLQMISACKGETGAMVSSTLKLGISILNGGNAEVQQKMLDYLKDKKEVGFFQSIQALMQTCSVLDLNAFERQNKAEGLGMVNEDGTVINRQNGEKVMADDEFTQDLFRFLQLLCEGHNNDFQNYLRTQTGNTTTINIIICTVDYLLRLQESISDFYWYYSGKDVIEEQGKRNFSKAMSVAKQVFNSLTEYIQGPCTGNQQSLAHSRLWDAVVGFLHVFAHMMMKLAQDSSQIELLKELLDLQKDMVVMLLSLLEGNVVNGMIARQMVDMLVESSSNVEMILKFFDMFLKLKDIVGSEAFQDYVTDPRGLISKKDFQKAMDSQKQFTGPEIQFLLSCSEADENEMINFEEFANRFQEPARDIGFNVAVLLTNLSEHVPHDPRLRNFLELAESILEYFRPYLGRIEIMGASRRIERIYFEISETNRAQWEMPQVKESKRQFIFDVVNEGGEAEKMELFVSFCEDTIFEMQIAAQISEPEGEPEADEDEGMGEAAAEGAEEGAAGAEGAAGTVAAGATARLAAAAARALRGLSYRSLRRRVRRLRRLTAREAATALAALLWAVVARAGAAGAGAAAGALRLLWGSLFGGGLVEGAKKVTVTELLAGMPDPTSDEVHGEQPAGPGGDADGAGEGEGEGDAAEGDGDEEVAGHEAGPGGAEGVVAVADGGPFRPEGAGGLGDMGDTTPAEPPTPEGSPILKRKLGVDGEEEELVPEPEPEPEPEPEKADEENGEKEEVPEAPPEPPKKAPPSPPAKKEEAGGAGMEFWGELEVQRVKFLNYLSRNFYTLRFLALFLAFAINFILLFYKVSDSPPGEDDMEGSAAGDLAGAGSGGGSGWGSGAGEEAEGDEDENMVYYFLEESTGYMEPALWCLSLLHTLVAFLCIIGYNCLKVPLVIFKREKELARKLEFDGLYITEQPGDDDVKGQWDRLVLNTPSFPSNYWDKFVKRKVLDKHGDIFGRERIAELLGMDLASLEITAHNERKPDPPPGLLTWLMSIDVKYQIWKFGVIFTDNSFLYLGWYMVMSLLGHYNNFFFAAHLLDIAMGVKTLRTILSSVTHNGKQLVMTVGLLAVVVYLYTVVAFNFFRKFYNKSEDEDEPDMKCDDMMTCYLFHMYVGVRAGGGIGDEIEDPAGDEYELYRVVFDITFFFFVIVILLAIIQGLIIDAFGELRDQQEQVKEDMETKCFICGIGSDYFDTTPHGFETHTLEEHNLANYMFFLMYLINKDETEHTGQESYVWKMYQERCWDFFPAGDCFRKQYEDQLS
(Displacement assays read how much labelled ligand stays bound in the presence of the test substance.)

For data set [3], the target named is Ryanodine receptor 3 (Mus musculus) (UniProt A2AGL3). Kind of data set: Binding affinity to ryanodine receptor in Mus musculus albino Swiss-Webster (mouse) brain relative to ryanodine.
The target of data set [4] is Ryanodine receptor 1 (Oryctolagus cuniculus) (UniProt P11716). The data set can be described thus: Displacement of [3H]ryanodine from Ca2+-ryanodine receptor in Oryctolagus cuniculus (rabbit) skeletal muscle sarcoplasmic reticulum after 2 hr by competitive inhibition assay relative to ryanodine. In a few lines:
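No ATP. […] Ryanoid given in DMSO (1% final). Glass-fiber filtration; three washes with ice-cold buffer a using Tris HCl instead of Hepes. Nonspecific binding with 10 μM dehydroryanodine. IC50 calculated by LIGAND; duplicate experiments.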

The test system of data set [5] is Musca domestica. The data set can be described thus: Toxicity against SCR-susceptible Musca domestica (house fly) assessed as immobility compound administered by intrathoracic injection 1 to 2 hr after piperonyl butoxide treatment measured 4 hr post compound treatment relative to ryanodine. Type of data set: functional. In a few lines: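 Adult female flies pretreated with piperonyl butoxide (5 μg in 0.5 μL acetone, ventral abdomen); 1-2 h later, 0.22 μL ryanoid in DMSO injected into the thorax. Knockdown scored at 4 h and KD50 derived. Ten flies per dose, 1.50-2-fold dose steps, two or more experiments (or single determinations where estimated).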

In data set [6] the test system is Musca domestica. The data set can be described thus: Toxicity against SCR-susceptible Musca domestica (house fly) assessed as mortality compound administered by intrathoracic injection 1 to 2 hr after piperonyl butoxide treatment measured 24 hr post compound treatment relative to ryanodine. Type of data set: functional.

As to `CC(C)[C@@]1(O)[C@@H](OC(=O)c2ccc[nH]2)[C@@]2(O)[C@@]3(C)C[C@]4(O)O[C@@]5([C@H](O)[C@@H](C)CC[C@]35O)[C@@]2(O)[C@@]14C` [RYANODINE], the IC50 (as a rule, the point on the concentration scale where inhibition reaches its midpoint) on Ryanodine receptor 3 stood at 3.3 nM. For the same compound, the LD50 (commonly the dose at which mortality reaches 50%) in data set [1] came to 0.49 mg/kg.
On to `CC(C)[C@@]1(O)[C@@H](OC(=O)c2ccc[nH]2)[C@]2(O)O[C@H]3[C@]45O[C@@](O)(C[C@@]2(C)[C@@]4(O)CC[C@H](C)[C@H]5O)[C@]31C`, for which the Ratio in data set [2] was 64; in data set [3], 54; in data set [4], 62; in the data set on Musca domestica [5] it was 270; in the data set with Musca domestica [6], 120. This compound also had an LD50 in data set [1] of 0.15 mg/kg.

For the origin of these results see ChEMBL document CHEMBL3046867, “Bioactive ryanoids from nucleophilic additions to 4,12-seco-4,12-dioxoryanodine” (J Med Chem, 1993).
